According to ChEMBL document CHEMBL2417376, “N-Heteroarylmethyl-5-hydroxy-1,2,5,6-tetrahydropyridine-3-carboxylic acid a novel scaffold for the design of uncompetitive α-glucosidase inhibitors” (Bioorg Med Chem, 2013):
The source made the active and inactive calls. The rule behind the calls is not given here.

How the values were obtained:
Saccharomyces cerevisiae [1] = assay: Inhibition of Saccharomyces cerevisiae alpha-glucosidase using pNPG as substrate assessed as residual activity at 100 uM preincubated for 20 mins followed by substrate addition measured after 45 mins relative to control
Method in brief: (§1)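 α-Glucosidase (0.175 U/ml) in water with compound (1 µL DMSO dilution) pre-incubated 20 min at 37 °C. Then added PBS (140 mM, pH 7.2), reduced glutathione (9 mM) and pNPG (0.9 mM). Incubated 45 min at 37 °C, read at 400 nm. % inhibition = (AC−AS)/AC×100 vs DMSO-only control. Triplicates with blanks.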

[2] = test system: beta-glucuronidase (Bos taurus); assay: Inhibition of bovine liver beta-glucuronidase using phenolphthalein beta-glucuronide as substrate assessed as residual activity measured liberation of phenolphthalein at 100 uM relative to control
[3] = target: Hyaluronidase (Bos taurus) (UniProt Q8SQG8+Q5E985); assay: Inhibition of bovine testes hyaluronidase using hyaluronic acid as substrate assessed as residual activity at 100 uM by nephelometric method relative to control; format: protein assay
Method in brief: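 Hyaluronidase assayed nephelometrically per supplier-recommended protocol. Compounds added from DMSO stock (100 mM), DMSO ≤1% of total volume; activity expressed as percent of activity with DMSO alone.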

[4] = Inhibition of Saccharomyces cerevisiae alpha-glucosidase using pNPG as substrate at 100 uM preincubated for 20 mins followed by substrate addition measured after 45 mins; method in brief: as §1
Saccharomyces cerevisiae [5] = assay: Uncompetitive inhibition of Saccharomyces cerevisiae alpha-glucosidase using pNPG as substrate at 0.17 to 100 uM by Lineweaver-Burk plot analysis
[6] = Uncompetitive inhibition of Saccharomyces cerevisiae alpha-glucosidase using pNPG as substrate by Cornish-Bowden plot analysis
Saccharomyces cerevisiae [7] = assay: Uncompetitive inhibition of Saccharomyces cerevisiae alpha-glucosidase using pNPG as substrate at 0.17 to 100 uM by Dixon plot analysis
Saccharomyces cerevisiae [8] = assay: Uncompetitive inhibition of Saccharomyces cerevisiae alpha-glucosidase using maltose as substrate assessed as ratio of Kik to Kiv at 2 uM
Method in brief: (§2)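 Maltose as substrate in the α-glucosidase protocol (20 min preincubation with inhibitor at 37 °C, then substrate incubation at 37 °C). Reaction stopped at 95 °C for 3 min, and released glucose measured with an HK/G6P-DH glucose kit. Vmax and Km by Lineweaver-Burk; Kik/Kiv ratio per Yang et al.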

[9] = Uncompetitive inhibition of Saccharomyces cerevisiae alpha-glucosidase using maltose as substrate by Cornish-Bowden plot analysis
Saccharomyces cerevisiae [10] = assay: Uncompetitive inhibition of Saccharomyces cerevisiae alpha-glucosidase using maltose as substrate assessed as ratio of Kik to Kiv at 1.6 uM; method in brief: as §2
Saccharomyces cerevisiae [11] = assay: Uncompetitive inhibition of Saccharomyces cerevisiae alpha-glucosidase using maltose as substrate at 0.17 to 100 uM by Dixon plot analysis
Saccharomyces cerevisiae [12] = assay: Uncompetitive inhibition of Saccharomyces cerevisiae alpha-glucosidase using pNPG as substrate assessed as ratio of Kik to Kiv at 2 uM
Saccharomyces cerevisiae [13] = assay: Uncompetitive inhibition of Saccharomyces cerevisiae alpha-glucosidase using pNPG as substrate assessed as ratio of Kik to Kiv at 1.6 uM
Saccharomyces cerevisiae [14] = assay: Uncompetitive inhibition of Saccharomyces cerevisiae alpha-glucosidase using maltose as substrate assessed as ratio of Kik to Kiv at 2.4 uM; method in brief: as §2
Saccharomyces cerevisiae [15] = assay: Uncompetitive inhibition of Saccharomyces cerevisiae alpha-glucosidase using maltose as substrate assessed as ratio of Kik to Kiv at 1.2 uM; method in brief: as §2
Saccharomyces cerevisiae [16] = assay: Uncompetitive inhibition of Saccharomyces cerevisiae alpha-glucosidase using maltose as substrate assessed as ratio of Kik to Kiv at 4 uM; method in brief: as §2
Saccharomyces cerevisiae [17] = assay: Uncompetitive inhibition of Saccharomyces cerevisiae alpha-glucosidase using pNPG as substrate assessed as ratio of Kik to Kiv at 8 uM
Saccharomyces cerevisiae [18] = assay: Uncompetitive inhibition of Saccharomyces cerevisiae alpha-glucosidase using pNPG as substrate assessed as ratio of Kik to Kiv at 4 uM
Saccharomyces cerevisiae [19] = assay: Uncompetitive inhibition of Saccharomyces cerevisiae alpha-glucosidase using maltose as substrate at 0.17 to 100 uM by Lineweaver-Burk plot analysis; method in brief: as §2
Saccharomyces cerevisiae [20] = assay: Uncompetitive inhibition of Saccharomyces cerevisiae alpha-glucosidase using maltose as substrate assessed as ratio of Kik to Kiv at 8 uM; method in brief: as §2
Saccharomyces cerevisiae [21] = assay: Uncompetitive inhibition of Saccharomyces cerevisiae alpha-glucosidase using pNPG as substrate assessed as ratio of Kik to Kiv at 1.2 uM
Saccharomyces cerevisiae [22] = assay: Uncompetitive inhibition of Saccharomyces cerevisiae alpha-glucosidase using pNPG as substrate assessed as ratio of Kik to Kiv at 2.4 uM

| Structure (SMILES) | Activity (Saccharomyces cerevisiae [1]) | Activity [2] | Activity [3] | also measured |
| --- | --- | --- | --- | --- |
| O=C(O)C1=CC(O)CN(Cc2ccccc2)C1 (stereo not given) | 95% | 97% | 101% | – |
| O=C(O)C1=CCCN(Cc2ccncc2)C1 | 99% | 95% | 99% | – |
| O=C(O)C1=CC(O)CN(Cc2cc(=O)[nH]c(=O)[nH]2)C1 (stereo not given) | 3% | 102% | 100% | IC50 [4]: 2000 nM; uncompetitive inhibition (Lineweaver-Burk) (Saccharomyces cerevisiae [5]): Active; Ki [6]: 12500 nM; Inhibition type (qualitative) (Saccharomyces cerevisiae [7]): Active |
| O=C(O)[C@H]1CN(Cc2cccnc2)CC[C@H]1O | 97% | 104% | 100% | – |
| O=C(O)[C@H]1CN(Cc2ccncc2)CC[C@H]1O | 85% | 108% | 100% | – |
| COC(=O)C1=CC(O)CN(Cc2cc(=O)[nH]c(=O)[nH]2)C1 (stereo not given) | 95% | 97% | 100% | – |
| O=C(O)C1=CC(O)CN(Cc2ccncc2)C1 (stereo not given) | 3% | 103% | 104% | IC50 [4]: 2000 nM; uncompetitive inhibition (Lineweaver-Burk) (Saccharomyces cerevisiae [5]): Active; Ki [6]: 10200 nM; Inhibition type (qualitative) (Saccharomyces cerevisiae [7]): Active |
| O=C(O)C1=CC(O)CN(Cc2cccnc2)C1 (stereo not given) | 2% | 100% | 102% | IC50 [4]: 2340 nM; Ratio (Saccharomyces cerevisiae [8]): 1.09; Ki [9]: 800 nM; Ratio (Saccharomyces cerevisiae [10]): 1.04; uncompetitive inhibition (Lineweaver-Burk) (Saccharomyces cerevisiae [5]): Active; inhibition (Saccharomyces cerevisiae [11]): Active; Ki [6]: 1200 nM; Ratio (Saccharomyces cerevisiae [12]): 0.998; Ratio (Saccharomyces cerevisiae [13]): 1.09; Ratio (Saccharomyces cerevisiae [14]): 1.07; Ratio (Saccharomyces cerevisiae [15]): 1.05; Ratio (Saccharomyces cerevisiae [16]): 1.2; Ratio (Saccharomyces cerevisiae [17]): 1.72; Inhibition type (qualitative) (Saccharomyces cerevisiae [7]): Active; Ratio (Saccharomyces cerevisiae [18]): 1.49; inhibition (Saccharomyces cerevisiae [19]): Active; Ratio (Saccharomyces cerevisiae [20]): 1.47; Ratio (Saccharomyces cerevisiae [21]): 1.03; Ratio (Saccharomyces cerevisiae [22]): 1.25 |
| CCOC(=O)C1CN(Cc2ccccc2)CCC1O (mixture of isomers) | 100% | 95% | 103% | – |
| COC(=O)C1=CC(O)CN(Cc2ccccn2)C1 (stereo not given) | 97% | 103% | 100% | – |
| O=C(O)C1=CCCN(Cc2ccccc2)C1 | 97% | 89% | 100% | – |
